Screening data deposited in PubChem by several laboratories.
L major viab – reduces viability of Leishmania major promastigotes | 9% of 200,000 active | resazurin fluorescence viability | inhibition, % at 10 µM | AID 1063; in the data active = inhibition above about 50%;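 also: promastigotes grown with compound for 44 hours at 28 °C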
HSV replic up – HSV replication enhancement; HSV replication augmentation in cells, fold increase; maximum fold increase; 0.005% of 220,000 active; AID 1956; in the data active = maximum fold increase above about 1.5; inconclusive = no clear call, values can overlap the other calls; tested in PC3 cells
b-catenin transl – alters nuclear translocation of beta-catenin in HeLa cells; immunofluorescence imaging; nuclear translocation activity, % at 5 µM; 0.3% of 190,000 active; AID 1665;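 active = nuclear translocation activity above 50% at 5 µM, with a well cell count of 50 or more; inconclusive = wells under 50 cells across six images, flagged as toxic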;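 also: per-cell ratio of nuclear to cytoplasmic median beta-catenin stain intensity; plate controls were DMSO negative control for no effect and GSK-3 inhibitor IX positive control for full effect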
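System: Human HeLa cells, endogenous beta-catenin | Compound dosing: 5 µM primary, 0.02–20 µM confirmation | Timing: 24 h compound exposure at 37°C, 5% CO2 | Measured by: Fluorescence imaging of beta-catenin antibody stain plus DAPI | Read-out basis: % activation of per-cell nuclear versus cytoplasmic median beta-catenin signal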
MT stabilize HCS – microtubule stabilizers in HeLa cells. AID 2205. % tubulin-high responders, % at 10 µM. HeLa tubulin immunostaining HCS, 24 h; share of cells brighter than vehicle mean+2SD. 0.83% of 200,000 active;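 active = plate Z-score above 3 for both tubulin-high and condensed-nucleus cell shares, with cell loss under 80%, at 10 µM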;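 also: anti alpha tubulin signal scored within the nucleus-defined area of each cell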
Dynein transport – blocks dynein driven cargo transport along microtubules; 3617.4 mouse cells, GR-EGFP nuclear translocation imaging; test concentration mostly 20 µM; stimulated with dexamethasone, 1 µM; stronger effect = lower value; z-score, hits read low; 0.47% of 220,000 active;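 active = plate z-score of nuclear minus cytoplasmic receptor signal below a set negative limit, without overly bright fluorescence or cell loss, cut at about -3.5 in these data, passing the limit was not always enough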;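 also: z-score of nuclear minus cytoplasmic ring GR-EGFP intensity difference per well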
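Buffer or medium: tet-free, stripped-serum medium; reagent: dexamethasone at 1.0 µM final, 30 min; incubation: 48 h induction, 1 h compound, 30 min dex at 37 °C; measured by: formaldehyde fixation, Hoechst nuclear stain, 10x automated fluorescence imaging; read-out: nuclear-to-cytoplasmic GR-EGFP distribution per well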
Dynein inh conf – dynein cargo transport inhibition, confirmation; shares compounds with Dynein transport; calls only at 20 µM; 69% of 1,000 active; 3617.4 GR-EGFP nuclear translocation imaging, dexamethasone-induced;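 active = inhibition of receptor movement into the nucleus at or above a set limit in both runs, with normal cell brightness and cell count; inconclusive = limit reached in only one run, brightness and count normal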;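 also: dexamethasone at 1 µM final in well for 30 min; nuclear minus cytoplasmic GR-EGFP mean intensity difference in channel 2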
* marks the source's active call; other numbers are inactive results; i = inactive; ? = inconclusive; / = no result given; + = active, no number. Rows were chosen to be rich in hits. Some 8.9% of all compounds tested hit in one or more screens of this group.

SMILES	L major viab	HSV replic up	b-catenin transl	MT stabilize HCS	Dynein transport	Dynein inh conf
COc1ccccc1N1C(=O)NC(=O)/C(=C\c2cnn(-c3ccccc3)c2)C1=O	-0.5	i	-1.0	5.7	0.855	/
COc1ccc(N2C(=O)NC(=O)/C(=C/c3ccc(N4CCOCC4)cc3)C2=O)cc1	-6.5	i	-4.0	4.2	-0.0713	/
COC(=O)C1=C(c2cc3ccccc3s2)C[C@@H]2CC[C@H]1N2C(=O)N1CCOCC1	/	i	/	/	/	/
CCOC(=O)c1c(-n2c(C)cc(C=C3C(=O)NC(=S)NC3=O)c2C)sc2c1CCCC2	100.2*	i	3.5	68.3	-4.56*	+
CC(C)c1ccc(N2C(=O)NC(=O)/C(=C\c3cnc(-c4ccccc4)nc3)C2=O)cc1	-5.0	i	-1.6	2.9	-0.419	/
COc1ccc(N2C(=O)NC(=O)/C(=C/c3ccc([N+](=O)[O-])s3)C2=O)cc1	/	i	0.5	/	-5.27*	+
CCN1C(=O)C(=C/C=C/c2ccco2)C(=O)N(CC)C1=S	-0.8	?	0.9	3.3	-4.48*	+
COc1ccc(N2C(=O)NC(=O)/C(=C\c3ccc([N+](=O)[O-])s3)C2=O)cc1	97.3*	?	0.6	3.8	-7.15*	+
COc1cccc(N2C(=O)NC(=O)/C(=C/c3ccc([N+](=O)[O-])s3)C2=O)c1	/	i	2.1	/	-5.55*	+
O=C1NC(=O)N(Cc2ccccc2)C(=O)/C1=C/C=C/c1ccco1	/	/	1.1	/	-6.01*	+
CC(C)c1ccc(N2C(=O)NC(=O)/C(=C\C=C\c3ccco3)C2=O)cc1	66.6*	?	1.2	5.5	-3.91*	+
COc1ccccc1N1C(=O)NC(=O)/C(=C/c2ccc([N+](=O)[O-])s2)C1=O	/	i	-0.3	/	-5.79*	+
COc1cccc(N2C(=O)NC(=O)/C(=C/c3ccc4c(c3)Cc3ccccc3-4)C2=O)c1	8.2	i	-7.5	1.3	-0.962	/
CN1C(=O)N(C)C(=O)C2(Cc3cc([N+](=O)[O-])ccc3N(C)C2)C1=O	-2.8	i	-0.2	7.9	-0.85	/
CC(=O)c1c(O)n(C)c(=S)n(-c2ccccc2)c1=O	-2.6	i	-4.8	2.9	-0.438	/
C=CCn1c(O)c(C(CC)=NCc2ccco2)c(=O)[nH]c1=O	/	i	0.1	/	-0.312	/
CC[n+]1c(/C=C/C=C/c2ccc(N(C)C)cc2)sc2ccccc21	/	i	2.2	/	-3.67*	+
O=C(Cc1ccccc1)Oc1ccccc1N1C(=O)CCC1=O	2.7	i	0.0	2.5	0.0043	/
CCN(CC)c1ccc(CC2C(=O)N(C)C(=O)N(C)C2=O)cc1	1.7	/	-0.7	4.0	-1.31	/
CC(C)N1C(=O)/C(=C/C=C/c2ccco2)C(=O)N(Cc2ccco2)C1=O	14.2	i	3.0	2.5	-2.05	/
CC(=O)OC(C)(C)/C=C/C(=O)[C@](C)(O)[C@H]1[C@H](O)C[C@@]2(C)[C@@H]3CC=C4[C@H](C[C@H](O)C(=O)C4(C)C)[C@]3(C)C(=O)C[C@]12C	52.1*	i	/	40.0*	-3.66*	?
COc1cc(/C=C/[N+](=O)[O-])ccc1O	96.7*	i	-2.1	4.5	-5.67*	+
CC(C)n1c(O)c(C2c3cc(Cl)ccc3Oc3[nH]c(=O)n(C(C)C)c(=O)c32)c(=O)[nH]c1=O (centres undefined)	/	i	0.2	/	-5.32*	+
CN1C(=O)C(=Cc2cccnc2)C(=O)N(C)C1=O	/	i	0.2	/	0.335	/
COc1ccc(CN2C(=O)NC(=O)/C(=C/c3ccc([N+](=O)[O-])s3)C2=O)cc1	/	i	-1.6	/	-4.26*	+
CCN(CC)c1ccc(/C=C/[N+](=O)[O-])cc1	68.8*	i	-2.8	1.8	-4.24*	+
CN(C)c1ccc(/C=C/C=C/c2sc3ccccc3[n+]2C)cc1	/	i	1.8	/	-0.28	/
Clc1ccc(N2CCNCC2)nn1	-5.8	i	-2.6	1.9	-0.601	/
